Compounds with a hit are over-represented: about 1.8% of the library has one in this group of screens.
MT1-MMP act inh = blockers of MT1-MMP proenzyme processing, primary screen, HT1080 RFP-PRO-GFP cells, GFP/RFP fluorescence | Matrix metalloproteinase-14 (Homo sapiens), P50281 | GFP/RFP ratio fluorescence, overnight; percent of plate control window, DMSO zero | GFP/RFP ratio change, % at 20 µM | hit rate 0.061% among 360,000 | AID 651647, 2012;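 active = GFP/RFP ratio change of at least 30% with cell ATP level not reduced by more than half and red fluorescence within 50% of control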
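Material: RFP-PRO-GFP reporter HT1080 cells. Dosing: single-point 20 µM compound, 1% DMSO. Controls: DMSO and RFP-L50D-GFP cell wells. Timing: cells overnight before dosing, compound overnight, 37 °C, 5% CO2. Measure: GFP/RFP fluorescence ratio.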
TbMetRS inhib = T. brucei MetRS inhibitors, primary screen, biochemical, luminescence. purified T. brucei MetRS, ATP depletion, Kinase-Glo luminescence. methionyl-tRNA synthetase (Trypanosoma brucei brucei). hit rate 0.4% among 360,000. AID 624268, 2012. inhibition, % at 11.9 µM;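 active = inhibition above a per-plate cutoff of the control wells' mean inhibition plus 3 SD, cut at about 5.5% in these data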;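 also: 0% = DMSO wells median and 100% = median of wells with control inhibitor compound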
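Material – parasite MetRS enzyme · Medium – HEPES-MgCl2-KCl buffer plus DTT, spermine, BSA, pyrophosphatase · Reagent – ATP, methionine and E. coli bulk tRNA substrates · Times – 15 min enzyme-compound preincubation, 2 h reaction, 10 min detection, 25 °C · Measured by – luminescence of leftover ATP · Evaluation – percent inhibition relative to median high and low control wells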
PREPL inh = PREPL enzyme inhibitors, primary screen, biochemical, fluorescence polarization; Prolyl endopeptidase-like (Homo sapiens), Q4J6C6; recombinant PREPL, fluorescence polarization activity-based probe; hit rate 0.68% among 320,000; inhibition, % at 5.96 µM; AID 2751, 2010; in the data active = inhibition above about 43%;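 also: 0% = enzyme with DMSO and 100% = wells lacking enzyme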
Target sequence (Q4J6C6 whole entry, looked up): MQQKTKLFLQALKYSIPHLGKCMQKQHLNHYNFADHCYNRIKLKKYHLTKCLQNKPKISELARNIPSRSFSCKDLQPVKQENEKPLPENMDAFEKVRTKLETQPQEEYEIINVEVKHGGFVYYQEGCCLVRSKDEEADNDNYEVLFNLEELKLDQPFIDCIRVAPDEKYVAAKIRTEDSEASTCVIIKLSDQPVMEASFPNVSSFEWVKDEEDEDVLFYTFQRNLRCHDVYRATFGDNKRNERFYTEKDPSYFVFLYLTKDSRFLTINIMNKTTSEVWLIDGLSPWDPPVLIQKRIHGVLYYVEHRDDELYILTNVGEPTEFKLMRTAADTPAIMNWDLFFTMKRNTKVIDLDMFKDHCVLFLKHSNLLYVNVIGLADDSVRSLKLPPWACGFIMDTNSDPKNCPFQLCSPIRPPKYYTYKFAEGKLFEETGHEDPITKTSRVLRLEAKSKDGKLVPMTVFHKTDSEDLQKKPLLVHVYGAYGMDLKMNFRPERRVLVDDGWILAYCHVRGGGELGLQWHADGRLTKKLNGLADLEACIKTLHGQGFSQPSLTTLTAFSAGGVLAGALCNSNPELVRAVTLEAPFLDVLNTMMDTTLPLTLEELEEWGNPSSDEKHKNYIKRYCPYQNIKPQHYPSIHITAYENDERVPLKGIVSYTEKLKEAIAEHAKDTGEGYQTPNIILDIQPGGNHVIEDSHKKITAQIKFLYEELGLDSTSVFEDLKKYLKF
SKN-1 inh = suppressors of acrylamide-induced Pgst-4::GFP reporter in worms, primary screen, SKN-1 inhibitor project, whole organism, uHTS, GFP/RFP fluorescence ratio, strain VP596 | hit rate 0.49% among 360,000 | AID 624304, 2012 | C. elegans VP596 Pgst-4::GFP/RFP ratio, 24 h | inhibition, % at 21.8 µM;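 active = interference check ratio from 0.5 to 1.5 plus GFP to RFP signal ratio inhibition reaching or exceeding a fixed threshold, cut at about 30% in these data, passing the limit was not always enough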
eLon inh = inhibitors of E. coli Lon protease, primary screen, biochemical, fluorescence polarization; P0A9M0; purified E. coli Lon protease; inhibition, % at 7.94 µM; hit rate 0.42% among 360,000; in the data active = inhibition above about 13%, passing the limit was not always enough;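 also: 0% = enzyme with probe and DMSO and 100% = no enzyme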
hiPSC survival = enhancers of single-cell hiPSC survival, primary screen, ATPlite luminescence; hit rate 0.044% among 360,000; survival enhancement, % at 20 µM; AID 602274, 2012; 100% = ROCK inhibitor wells, 0% = DMSO; in the data active = survival enhancement above about 18%;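 also: cells exposed to compounds for 16 hours before the ATP read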
An asterisk follows results filed as active; / = no result given.

SMILES	MT1-MMP act inh	TbMetRS inhib	PREPL inh	SKN-1 inh	eLon inh	hiPSC survival
COc1ccc(-c2csc(N(CC(C)C)C(=O)c3ccco3)n2)cc1	0	-2	10	-6	3	2
CC(=O)Nc1cccc(NC(=O)CSc2nc(=O)n(CCCN3CCOCC3)c3c2CCC3)c1	-6	0	4	-11	8	0
O=C(c1ccc(-c2ccccc2)cc1)N1CCN(c2ncccn2)CC1	4	0	12	12	-7	-1
COc1ccc2nc(SCC(=O)Nc3ccc(S(=O)(=O)N4CCCC4)cc3)c(C#N)cc2c1	-42	1	0	40*	-23	-1
CN(C)c1ccc(N/C=C/C(=O)c2ccco2)cc1	6	1	29	39*	5	-6
Cn1c(Cl)c(/C=N/OC(=O)c2ccc(Cl)cc2)c2ccccc21	-1	-1	5	-30	-3	22*
Brc1ccc(-c2cn3ccccc3n2)s1	0	-1	-5	84*	-1	-4
CC(C)c1ccc(NC(=O)c2cc(S(=O)(=O)N3CCCCC3)c[nH]2)cc1	1	1	-4	-19	5	0
C[C@@H]1O[C@@H](OC[C@H]2O[C@@H](Oc3cc(O)c4c(=O)cc(-c5ccc(O)c(O)c5)oc4c3)[C@H](O)[C@@H](O)[C@@H]2O)[C@H](O)[C@H](O)[C@H]1O	9	0	28	4	1	3
CN(C(=O)c1ccco1)c1nc(-c2ccccc2)cs1	1	1	3	40*	-7	-1
O=C(Nc1cccnc1)c1c(O)c2cccc3c2n(c1=O)CC3	-5	0	9	38*	2	-1
c1ccc(CSc2nccc(-c3ccco3)n2)cc1	-4	0	12	43*	-5	0
O=C(N[C@@H](Cc1ccccc1)C(=O)NC1CC1)c1ccc(Cl)cc1	-1	-1	1	-6	10	0
CN(C)c1ccc(/C=N/NC2=NS(=O)(=O)c3ccccc32)cc1	-3	-1	12	39*	-35	0
Cc1scc(C(=O)O)c1-c1c(C(=O)O)csc1C	2	0	6	-7	-9	-1
COCCNC(=O)C(c1ccc(C)cc1)N(Cc1cccs1)C(=O)CCC(=O)Nc1ccccn1 (centres undefined)	1	0	-7	-6	-17	2
CCN(CC)CCNC(=O)c1ccc2c(c1NCCO)C(=O)c1ccccc1C2=O	10	0	37	42*	1	-1
CC(C)(C)c1ccc(C2=CSC3=NCCN23)cc1	-5	-1	7	48*	0	0
CC(=O)Nc1ccc(-c2ccnc3c2CC(C)(C(=O)Nc2cccc(Oc4ccccc4)c2)O3)cc1 (centres undefined)	-3	0	/	1	-13	-3
Cc1nn(-c2ccc(F)cc2)c(Cl)c1C(=O)OC(C)C(=O)N(C)C1CCCCC1 (centres undefined)	-10	0	22	-4	-5	3
CCOC(=O)[C@]12CCCC=C1N(Cc1cccc3ccccc13)C(=O)[C@H](CC(=O)NCC1CCCCC1)C2	-8	-1	/	9	-4	0
CC1=CCC[C@@H]2[C@]3(CC/C(=C/CO)CO)CO[C@@]2(C1)[C@@H](O)C[C@H]3C	-4	0	/	12	2	2
N#CC1=C(N)C(C#N)(C#N)[C@H](c2ccoc2)[C@H]2CN(Cc3ccccc3)CC=C12	-82	0	52*	19	36	7
CCC(CC)C(=O)N(C)c1c(C)nc2c(OCc3ccccc3C(=O)OC)cccn12	5	0	/	11	0	-2
O=C(/C=C/c1ccccc1)/C=C/c1ccccc1	1	-1	-12	81*	-6	-3
SMILES	MT1-MMP act inh	TbMetRS inhib	PREPL inh	SKN-1 inh	eLon inh	hiPSC survival
c1nnc(NCNc2nncs2)s1	1	0	/	0	-16	-2
CC(=O)NC(Cc1ccc(F)cc1)C(=O)N1CCN(C(=O)NCc2ccccc2)CC1 (centres undefined)	10	0	4	49*	5	-1
CCC(=O)Nc1nc(CC(=O)Nc2ccccc2OC)cs1	3	-1	7	35*	11	4
Cc1ccc(S(=O)(=O)N2C[C@H]3[C@H]4C(=O)N(c5ccccc5)C(=O)[C@H]4CC(=O)[C@H]3[C@@H]2c2cccc3ccccc23)cc1	5	0	/	36*	-7	-1
CCOC(=O)c1cc2sccc2n1Cc1ccccc1	1	-1	0	24	-4	-1
O=[N+]([O-])c1ccc2nc(-c3ccccc3)oc2c1	1	-1	0	42*	3	0
CC(C)C(C(=O)NCc1ccccc1)N1CCN(C(=O)C2CCCO2)CC1 (centres undefined)	1	0	/	-12	/	/
CCCn1nc([N+](=O)[O-])c(C(C#N)c2nc3ccccc3o2)c(Cl)c1=O (centres undefined)	21	-1	10	13	-4	-1
CC(C)n1c(NCc2ccccc2O)nc2ccccc21	3	0	1	24	0	0
S=C(NCc1ccccc1)C(=S)NCc1ccccc1	-2	0	/	38*	-5	6
CCCCn1c(N)c(N(CC(C)C)C(=O)CCC2CCCCC2)c(=O)[nH]c1=O	-3	0	7	6	7	0
Cc1nn(-c2ccc(F)cc2)c2sc(C(=O)N3CCCCCC3)cc12	-5	-1	-2	48*	-6	-2
CCCCCOc1ccccc1C(=O)NCCC(=O)O	0	0	5	38*	-8	2
COc1ccc(N(CC(=O)NCc2cccs2)S(=O)(=O)c2cccnc2)cc1	6	1	-10	3	0	-1
Cc1nc2nc(SCC(=O)C(C)(C)C)[nH]c2cc1Br	-4	0	0	5	-3	1
C[C@@]12CCC3[C@@](CC[C@@H]4[C@](C)(C(=O)O)CCC[C@@]34C)(C[C@H]1O)C2 (some centres undefined)	-2	-1	-9	-13	-2	0
COc1ccc(C)cc1NC(=O)c1cc2ccccc2o1	1	0	-2	-2	1	2
COCCCNC(=S)NNC(=O)c1ccc(C(C)(C)C)cc1	5	-1	-3	-14	12	0
Cc1ccccc1-c1nc(-c2ccc(Br)o2)no1	-2	0	3	46*	0	0
O=C1NCCN1c1ccccc1	-3	0	/	-12	0	29*
O=C(C[C@H]1C(=O)N(CCc2ccccc2)C[C@@H]1Cc1ccccc1)Nc1ccc(Br)cc1	-3	4	/	6	-7	3

High-throughput results (PubChem BioAssay)
